Assay results published in ChEMBL document CHEMBL4673340 (J Med Chem, 2020).
The source made the active and inactive calls. No cut-off for these calls is given here.

Assays:
[1] = Oral bioavailability in Beagle dog at 2 mg/kg by LC-MS/MS analysis; assay type: ADME, organism-based, Canis lupus familiaris; conditions: in vivo
How it was run: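 Beagle dogs, three per group. iv 1 mg/kg in 25% DMA in water; oral 2 mg/kg. Values are means of three dogs.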

[2] = molecular target: Solute carrier family 22 member 6 (Homo sapiens, UniProt Q4U2R8); assay: Inhibition of OAT1 (unknown origin)
[3] = Half life in ICR mouse at 10 mg/kg, po by LC-MS/MS analysis; assay type: ADME, organism-based; conditions: in vivo
How it was run: (§1)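 Male/female unspecified ICR mice, n=3 per route. Intravenous 1 mg/kg in 5% DMA in water; oral 10 mg/kg in 0.5% MC. Plasma is processed by protein precipitation and analysed by LC–MS/MS using an acetonitrile/0.1% formic acid gradient. Values are means of the three animals.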

[4] = Ratio of drug level in brain to plasma of C57BL/6 mouse brain at 10 mg/kg, po after 2 hrs; assay type: ADME, organism-based
How it was run: (§2)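 C57BL/6 mice were given 10 mg/kg po in 0.5% MC and sampled at 1, 2 and 4 h. Brain was homogenized in 3 volumes of saline, and brain and plasma were protein-precipitated with acetonitrile, then measured by LC-MS/MS. Brain (ng/g) was expressed as a percentage of plasma (ng/mL). Values are means of three mice.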

[5] = Clearance in mouse liver microsomes; assay type: ADME, Microsome; conditions: read-out: CLH
[6] = Clearance in human liver microsomes; assay type: ADME, Microsome
[7] = Apparent permeability from apical to basolateral side in human Caco-2 cells; assay type: ADME, cell-based
[8] = Drug level in C57BL/6 mouse plasma at 10 mg/kg, po after 2 hrs; assay type: ADME, organism-based
How it was run: (§3)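 C57BL/6 mice (n=3) dosed orally at 10 mg/kg in 0.5% MC. Plasma and brain are sampled at 1, 2 and 4 h. Brain is homogenized in 3 volumes of saline, then acetonitrile protein precipitation; plasma is likewise precipitated. Both are analysed by LC–MS/MS and reported as means.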

[9] = Unbound fraction in mouse plasma; assay type: ADME, cell-free
NCI-H209 = assay: Potentiation of TMZ-induced antitumor activity against human NCI-H209 cells xenografted in BALB/c nude mouse assessed as PR rate at […], po BID for 28 days and co-treated with 50 mg/kg, po QD TMZ for 5 consecutive days at start of study and again 14 days later; assay type: functional; conditions: time 28 day
[10] = Oral bioavailability in Sprague-Dawley rat at 5 mg/kg by LC-MS/MS analysis; assay type: ADME, organism-based; conditions: in vivo
How it was run: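 Pharmacokinetics in Sprague-Dawley rats, three per group. iv 2 mg/kg in 38% DMA in water; po 5 mg/kg. Plasma was protein-precipitated, diluted with water and analysed by LC-MS/MS using an acetonitrile/0.1% formic acid gradient. Values are means of three rats.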

[11] = molecular target: Organic anion transporter 3 (Homo sapiens, UniProt Q8TCC7); assay: Inhibition of OAT3 (unknown origin)
[12] = Drug level in C57BL/6 mouse plasma at 10 mg/kg, po after 1 hrs; assay type: ADME, organism-based; how it was run: as §3
[13] = Cmax in Sprague-Dawley rat at 5 mg/kg, po by LC-MS/MS analysis; conditions: in vivo
[14] = Drug level in C57BL/6 mouse brain at 10 mg/kg, po after 2 hrs; assay type: ADME, organism-based; conditions: read-out: Drug uptake; how it was run: as §3
[15] = Clearance in ICR mouse at 1 mg/kg, iv by LC-MS/MS analysis; assay type: ADME, organism-based; conditions: in vivo; how it was run: as §1
[16] = Drug level in C57BL/6 mouse brain at 10 mg/kg, po after 1 hrs; assay type: ADME, organism-based; conditions: read-out: Drug uptake; how it was run: as §3
[17] = Tmax in Sprague-Dawley rat at 5 mg/kg, po by LC-MS/MS analysis; conditions: in vivo
[18] = AUC ( 0 to infinity) in Sprague-Dawley rat at 5 mg/kg, po by LC-MS/MS analysis; conditions: in vivo
[19] = Half life in ICR mouse at 1 mg/kg, iv by LC-MS/MS analysis; assay type: ADME, organism-based; conditions: in vivo; how it was run: as §1
[20] = molecular target: Solute carrier family 22 member 2, OCT2 (Homo sapiens) (UniProt O15244); assay: Inhibition of OCT2 (unknown origin) up to 50 uM; conditions: dose microM <=50
Cytochrome P450 2C19 = Cytochrome P450 2C19 (Homo sapiens, UniProt P33261); assay: Inhibition of CYP2C19 (unknown origin); assay type: ADME
Cytochrome P450 2C9 = Cytochrome P450 2C9 (Homo sapiens, UniProt P11712); assay: Inhibition of CYP2C9 (unknown origin); assay type: ADME
[21] = molecular target: Solute carrier organic anion transporter family member 1B1 (Homo sapiens, UniProt Q9Y6L6); assay: Inhibition of OATP1B1 (unknown origin)
HCC1395 = assay: Antiproliferation activity against human HCC1395 cells expressing BRCA1 mutant incubated for 7 days by CellTiter-Glo luminescent cell viability assay; assay type: functional, cell-based; conditions: HCC1395, 168 h
How it was run: (§4)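 Seeding density is set per line for log growth over 7 days. Cells attach 16 h, then are treated in duplicate with a 10-point dilution series for 7 days. CellTiter-Glo luminescence (ATP) is read, and viability is expressed relative to mock-treated control. EC50 is the mean of three independent experiments run in triplicate.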

hERG (KCNH2) = hERG (KCNH2) (Homo sapiens, UniProt Q12809); assay: Inhibition of human ERG activity at 20 uM by functional cellular assay
Cytochrome P450 2D6 = Cytochrome P450 2D6 (Homo sapiens, UniProt P10635); assay: Inhibition of CYP2D6 (unknown origin); assay type: ADME
[22] = Ratio of drug level in brain to plasma of C57BL/6 mouse brain at 10 mg/kg, po after 4 hrs; assay type: ADME, organism-based; how it was run: as §2
[23] = Volume of distribution at steady state in ICR mouse at 1 mg/kg, iv by LC-MS/MS analysis; assay type: ADME, organism-based; conditions: in vivo, read-out: Vdss
How it was run: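 Three ICR mice per arm. iv dose 1 mg/kg in 5% DMA in water; oral dose 10 mg/kg in 0.5% MC. Plasma was processed by protein precipitation, diluted with water and quantified by LC-MS/MS (C18 column, acetonitrile/0.1% formic acid gradient). Values are means of three animals.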

[24] = AUC (0 to infinity) in Beagle dog at 2 mg/kg, po by LC-MS/MS analysis; assay type: ADME, organism-based, Canis lupus familiaris; set-up: route oral, time infinity, dose 2 mg/kg; conditions: in vivo
How it was run: (§5)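 Three Beagle dogs; iv dose 1 mg/kg in 25% DMA in water; oral dose 2 mg/kg in 0.5% CMC-Na. Plasma drug concentrations are measured by LC–MS/MS. Values are the mean of three dogs.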

[25] = Cmax in Beagle dog at 2 mg/kg, po by LC-MS/MS analysis; assay type: ADME, organism-based, Canis lupus familiaris; set-up: route oral, dose 2 mg/kg; conditions: in vivo; how it was run: as §5
[26] = Unbound fraction in human plasma; assay type: ADME, cell-free
MDA-MB-231 = assay: Antiproliferation activity against human MDA-MB-231 cells incubated for 7 days by CellTiter-Glo luminescent cell viability assay; assay type: functional, cell-based; conditions: MDA-MB-231, 168 h; how it was run: as §4
[27] = AUC (0 to infinity) in Sprague-Dawley rat at 2 mg/kg, iv by LC-MS/MS analysis; assay type: ADME, organism-based; set-up: time infinity, route intravenous, dose 2 mg/kg; conditions: in vivo
How it was run: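 Sprague-Dawley rats (n=3) get 2 mg/kg iv formulated in 38% DMA in water. Plasma is protein-precipitated and quantified by LC–MS/MS (C18, acetonitrile/0.1% formic acid gradient). Parameters are means of the three rats.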

Chain of Cytochrome P450 2D6 (P10635 whole entry): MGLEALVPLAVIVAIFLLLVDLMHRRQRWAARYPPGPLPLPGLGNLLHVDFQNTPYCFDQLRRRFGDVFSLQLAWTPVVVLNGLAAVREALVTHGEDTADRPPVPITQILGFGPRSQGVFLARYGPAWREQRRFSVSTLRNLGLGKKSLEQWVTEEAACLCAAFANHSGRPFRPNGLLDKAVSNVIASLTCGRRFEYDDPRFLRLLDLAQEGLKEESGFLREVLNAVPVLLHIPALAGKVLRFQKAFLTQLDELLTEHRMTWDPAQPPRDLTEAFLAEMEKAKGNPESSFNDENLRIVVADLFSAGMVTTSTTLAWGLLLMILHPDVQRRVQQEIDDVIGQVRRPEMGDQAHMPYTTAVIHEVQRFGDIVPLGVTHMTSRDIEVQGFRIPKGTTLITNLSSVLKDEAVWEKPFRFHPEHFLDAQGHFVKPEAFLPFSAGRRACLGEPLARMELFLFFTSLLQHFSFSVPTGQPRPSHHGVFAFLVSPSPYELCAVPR
Chain of Solute carrier organic anion transporter family member 1B1 (Q9Y6L6 whole entry): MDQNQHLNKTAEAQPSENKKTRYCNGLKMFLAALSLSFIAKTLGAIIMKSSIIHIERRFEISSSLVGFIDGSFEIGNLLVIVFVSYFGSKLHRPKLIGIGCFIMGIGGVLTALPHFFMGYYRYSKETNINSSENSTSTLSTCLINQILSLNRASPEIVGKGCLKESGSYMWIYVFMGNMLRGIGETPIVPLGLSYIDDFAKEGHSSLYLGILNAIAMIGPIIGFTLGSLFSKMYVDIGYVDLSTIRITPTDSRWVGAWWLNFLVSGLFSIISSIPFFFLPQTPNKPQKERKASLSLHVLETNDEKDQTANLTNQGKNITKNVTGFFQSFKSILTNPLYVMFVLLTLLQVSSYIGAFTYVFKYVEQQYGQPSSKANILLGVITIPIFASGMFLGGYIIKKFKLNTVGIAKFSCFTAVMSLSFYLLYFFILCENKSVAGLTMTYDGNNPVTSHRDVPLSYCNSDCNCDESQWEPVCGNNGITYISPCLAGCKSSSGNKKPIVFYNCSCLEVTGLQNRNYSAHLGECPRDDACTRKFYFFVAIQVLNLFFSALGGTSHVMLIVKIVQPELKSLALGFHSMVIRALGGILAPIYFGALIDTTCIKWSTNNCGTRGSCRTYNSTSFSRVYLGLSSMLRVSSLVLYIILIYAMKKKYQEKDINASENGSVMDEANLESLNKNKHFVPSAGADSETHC
Chain of Cytochrome P450 2C9 (P11712 whole entry): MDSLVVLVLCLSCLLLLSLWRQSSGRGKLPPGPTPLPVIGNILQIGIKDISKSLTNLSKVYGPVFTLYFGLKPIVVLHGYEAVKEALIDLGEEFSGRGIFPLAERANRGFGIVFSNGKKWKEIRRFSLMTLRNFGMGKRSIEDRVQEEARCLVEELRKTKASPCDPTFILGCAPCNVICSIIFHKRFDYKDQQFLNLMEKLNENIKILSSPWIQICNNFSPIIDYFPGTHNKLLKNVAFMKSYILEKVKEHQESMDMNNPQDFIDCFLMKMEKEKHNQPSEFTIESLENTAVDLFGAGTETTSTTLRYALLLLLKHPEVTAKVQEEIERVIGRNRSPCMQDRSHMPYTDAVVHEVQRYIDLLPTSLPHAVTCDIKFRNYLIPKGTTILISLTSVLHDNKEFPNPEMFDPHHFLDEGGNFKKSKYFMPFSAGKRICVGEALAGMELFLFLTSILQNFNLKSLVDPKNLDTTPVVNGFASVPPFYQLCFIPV
Chain of Organic anion transporter 3 (Q8TCC7 whole entry): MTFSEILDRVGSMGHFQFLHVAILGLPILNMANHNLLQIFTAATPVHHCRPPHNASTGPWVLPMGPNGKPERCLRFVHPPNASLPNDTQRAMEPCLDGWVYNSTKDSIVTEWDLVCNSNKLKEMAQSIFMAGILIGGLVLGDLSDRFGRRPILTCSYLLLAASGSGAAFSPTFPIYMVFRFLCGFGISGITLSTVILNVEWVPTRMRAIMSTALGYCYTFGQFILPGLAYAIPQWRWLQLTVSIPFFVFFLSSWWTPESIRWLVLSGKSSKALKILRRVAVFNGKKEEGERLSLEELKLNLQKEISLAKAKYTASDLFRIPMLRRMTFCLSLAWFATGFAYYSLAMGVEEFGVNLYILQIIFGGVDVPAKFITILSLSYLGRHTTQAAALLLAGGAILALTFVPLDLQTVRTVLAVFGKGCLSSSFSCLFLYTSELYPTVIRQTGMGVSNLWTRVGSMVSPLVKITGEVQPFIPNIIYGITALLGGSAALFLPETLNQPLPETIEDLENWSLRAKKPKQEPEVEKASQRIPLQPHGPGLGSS
Chain of Solute carrier family 22 member 2, OCT2 (Homo sapiens) (O15244 whole entry, looked up): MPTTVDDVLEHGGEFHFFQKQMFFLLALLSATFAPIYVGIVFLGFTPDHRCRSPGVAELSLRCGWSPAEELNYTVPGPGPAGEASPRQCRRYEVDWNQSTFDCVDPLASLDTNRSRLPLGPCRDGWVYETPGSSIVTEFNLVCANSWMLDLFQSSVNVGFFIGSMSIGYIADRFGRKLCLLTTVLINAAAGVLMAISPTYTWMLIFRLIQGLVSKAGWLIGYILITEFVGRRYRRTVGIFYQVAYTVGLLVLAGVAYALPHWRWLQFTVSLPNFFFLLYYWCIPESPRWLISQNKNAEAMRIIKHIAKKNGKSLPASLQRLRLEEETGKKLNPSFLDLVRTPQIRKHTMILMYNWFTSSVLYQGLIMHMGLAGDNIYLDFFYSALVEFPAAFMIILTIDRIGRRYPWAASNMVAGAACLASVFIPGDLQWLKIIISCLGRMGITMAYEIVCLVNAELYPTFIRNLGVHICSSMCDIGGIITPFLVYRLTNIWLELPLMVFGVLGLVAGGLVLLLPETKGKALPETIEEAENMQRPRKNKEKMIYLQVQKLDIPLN
Chain of Solute carrier family 22 member 6 (Q4U2R8 whole entry): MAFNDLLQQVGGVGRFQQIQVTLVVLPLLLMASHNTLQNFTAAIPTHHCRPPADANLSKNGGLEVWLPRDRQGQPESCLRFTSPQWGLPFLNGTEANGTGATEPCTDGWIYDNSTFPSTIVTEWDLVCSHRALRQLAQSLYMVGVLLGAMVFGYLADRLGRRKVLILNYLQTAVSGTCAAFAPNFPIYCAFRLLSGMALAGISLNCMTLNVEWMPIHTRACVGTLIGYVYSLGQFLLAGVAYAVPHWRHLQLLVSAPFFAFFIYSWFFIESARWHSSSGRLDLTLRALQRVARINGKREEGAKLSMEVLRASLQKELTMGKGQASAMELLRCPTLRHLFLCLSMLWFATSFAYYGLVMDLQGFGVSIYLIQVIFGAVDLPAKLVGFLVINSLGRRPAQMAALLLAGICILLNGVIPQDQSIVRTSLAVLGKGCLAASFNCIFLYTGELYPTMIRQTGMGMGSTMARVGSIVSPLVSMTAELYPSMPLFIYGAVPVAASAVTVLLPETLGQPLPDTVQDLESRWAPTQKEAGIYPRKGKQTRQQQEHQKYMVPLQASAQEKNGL
Chain of hERG (KCNH2) (Q12809 whole entry): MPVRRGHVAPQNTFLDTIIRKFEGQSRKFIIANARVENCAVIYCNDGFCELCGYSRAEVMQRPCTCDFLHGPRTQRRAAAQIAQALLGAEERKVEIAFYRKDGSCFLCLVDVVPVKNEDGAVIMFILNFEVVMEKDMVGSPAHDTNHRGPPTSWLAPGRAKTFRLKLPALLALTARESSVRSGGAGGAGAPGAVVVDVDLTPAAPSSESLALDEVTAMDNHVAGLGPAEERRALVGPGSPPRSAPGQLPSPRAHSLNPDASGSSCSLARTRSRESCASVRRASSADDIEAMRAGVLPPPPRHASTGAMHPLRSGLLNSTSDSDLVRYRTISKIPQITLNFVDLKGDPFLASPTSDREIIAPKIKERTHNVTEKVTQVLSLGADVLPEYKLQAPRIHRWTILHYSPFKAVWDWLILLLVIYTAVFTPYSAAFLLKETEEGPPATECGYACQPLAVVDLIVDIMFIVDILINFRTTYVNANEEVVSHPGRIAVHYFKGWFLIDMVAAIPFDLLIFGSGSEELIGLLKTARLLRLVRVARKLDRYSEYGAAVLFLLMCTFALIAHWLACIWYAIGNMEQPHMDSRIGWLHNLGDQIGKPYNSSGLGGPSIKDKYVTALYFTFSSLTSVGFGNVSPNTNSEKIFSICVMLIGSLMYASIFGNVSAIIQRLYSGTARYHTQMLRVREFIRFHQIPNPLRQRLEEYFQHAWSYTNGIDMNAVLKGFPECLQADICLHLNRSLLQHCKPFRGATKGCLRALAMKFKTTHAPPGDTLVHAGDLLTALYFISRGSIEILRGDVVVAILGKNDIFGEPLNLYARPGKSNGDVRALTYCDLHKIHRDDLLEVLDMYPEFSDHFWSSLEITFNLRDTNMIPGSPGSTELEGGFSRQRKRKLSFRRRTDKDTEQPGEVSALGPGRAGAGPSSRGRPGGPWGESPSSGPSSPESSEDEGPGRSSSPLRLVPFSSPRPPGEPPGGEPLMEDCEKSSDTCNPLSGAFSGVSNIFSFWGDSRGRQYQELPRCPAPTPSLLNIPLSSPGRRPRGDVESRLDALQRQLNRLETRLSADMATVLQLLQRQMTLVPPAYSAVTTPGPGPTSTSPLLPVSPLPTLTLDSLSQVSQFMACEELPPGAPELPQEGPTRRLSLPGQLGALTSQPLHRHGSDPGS
Chain of Cytochrome P450 2C19 (P33261 whole entry): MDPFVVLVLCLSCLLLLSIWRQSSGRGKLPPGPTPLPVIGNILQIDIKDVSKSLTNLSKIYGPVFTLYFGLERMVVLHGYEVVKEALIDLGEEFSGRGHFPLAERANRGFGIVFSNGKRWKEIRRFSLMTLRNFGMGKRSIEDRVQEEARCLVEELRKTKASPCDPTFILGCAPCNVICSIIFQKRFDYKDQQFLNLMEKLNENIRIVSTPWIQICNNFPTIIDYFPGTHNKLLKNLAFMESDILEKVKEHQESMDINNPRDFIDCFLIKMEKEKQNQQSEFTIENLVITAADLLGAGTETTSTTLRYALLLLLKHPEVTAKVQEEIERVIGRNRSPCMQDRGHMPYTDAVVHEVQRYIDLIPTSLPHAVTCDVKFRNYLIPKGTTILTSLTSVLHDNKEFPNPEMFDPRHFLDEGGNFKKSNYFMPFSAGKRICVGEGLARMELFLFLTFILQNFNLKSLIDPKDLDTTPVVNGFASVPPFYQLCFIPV

C[C@]12CCCN1CC1=NNC(=O)c3cc(F)cc4[nH]c2c1c34 [PAMIPARIB]
bioavailability [1]: 72.6%
IC50 [2]: 47.8 µM
half-life [3]: 3.16 h
BPR [4]: 18.9%
CLint scaled [5]: 12.9 mL/min/kg
microsomal CLint [6]: 7.9 µL/min/mg
Papp A→B [7]: 30.3 ×10⁻⁶ cm/s
concentration at 2 h [8]: 1330 ng/mL
fraction unbound [9]: 0.15
Activity (NCI-H209): 50%
bioavailability [10]: 93.7%
IC50 [11]: 23.9 µM
concentration at 1 h [12]: 3530 ng/mL
Cmax [13]: 861 ng/mL
concentration at 2 h [14]: 252 ng/g
CL [15]: 29.9 mL/min/kg
concentration at 1 h [16]: 613 ng/g
Tmax [17]: 1 h
AUC(0-inf) [18]: 3470 ng·h/mL
half-life [19]: 3.95 h
inhibition [20]: inactive
IC50 (Cytochrome P450 2C19): > 10 µM
IC50 (Cytochrome P450 2C9): > 10 µM
IC50 [21]: 19.4 µM
EC50 (HCC1395): 0.0425 µM
inhibition at 20 µM (hERG (KCNH2)): 51%
IC50 (Cytochrome P450 2D6): > 10 µM
BPR [22]: 19.1%
Vd [23]: 5.65 L/kg
AUC(0-inf) [24]: 1600 ng·h/mL
Cmax [25]: 502 ng/mL
fraction unbound [26]: 0.043
EC50 (MDA-MB-231): > 10 µM
AUC(0-inf) [27]: 1480 ng·h/mL
